STAT3 activator – increases IL-6 driven STAT3 reporter signal. U3A cells, IL-6 STAT3-luciferase reporter, luminescence; 100% = signal with IL-6 EC80 alone. activation (% of control), % at 5.6 µM. actives 0.91% (n = 190,000). AID 871;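 active = activation above the screen-wide mean of compound activation plus 3 SD, cut at about 130% in these data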
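Material: STAT1-lacking human U3A cells, STAT3 luciferase reporter | Benchmarks: IL-6-only wells as 100% reference | Probe or stimulus: IL-6 (33 ng/mL) | Timing: Compound 1 h, then IL-6 6 h at 37 °C | Detection: Luminescence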
NF-kB expr up – NF-kB expression increase, human neuronal cells. actives 1.6% (n = 190,000). fold change at 12.5 µM. AID 1239. NF-kB reporter expression; hits give high values; in the data active = fold change above about 3.3
STAT1 inh – reduces IFN-gamma driven STAT1 reporter signal | NIH 3T3 STAT1-luciferase reporter, luminescence | actives 0.35% (n = 200,000) | inhibition, % at 5.5 µM;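 active = inhibition above a set limit, the mean inhibition across all tested compounds plus 3 SD, cut at about 34% in these data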
STAT1 act – activators of IFN-gamma induced STAT1 signaling; NIH 3T3 STAT1-luciferase reporter, luminescence; 100% = IFN-gamma alone, no compound; activation (% of control), % at 5.5 µM; actives 2.6% (n = 200,000); AID 932;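 active = activation above the screen-wide mean activation plus 3 SD, cut at about 130% in these data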
Pf gametocyte – inhibitors of late stage P. falciparum gametocyte viability | actives 0.065% (n = 150,000) | inhibition, % at 10.9 µM | P. falciparum stage V gametocytes, ATP luminescence, 24 h | AID 743093;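 active = inhibition above the mean plus 3 SD of compounds within the control limits, set per campaign, cut at about 38% in these data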
APP 5'UTR act – activates APP 5'UTR luciferase reporter; SH-SY5Y APP 5'UTR luciferase reporter, luminescence; zero percent = DMSO vehicle wells; activation, % at 2 µM; actives 1% (n = 190,000); AID 1276;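 active = activation above a set limit, based on mean plus 3 SD of controls, cut at about 140% in these data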
STAT1 act conf – confirmation of STAT1 signaling activators; shares compounds with STAT1 act; NIH 3T3 STAT1-luciferase reporter, IFN-gamma potentiation, luminescence; 100% = IFN-gamma EC80 alone, no compound; activation (% of control), % at 5.7 µM; actives 97% (n = 1,200); AID 1262;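 active = activation above a set limit carried over from the earlier primary STAT1 screen, cut at about 140% in these data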
NFkB act STAT1ct – activates NF-kappaB, counter-screen to STAT1 activators; shares compounds with STAT1 act; HEK293T NF-kB luciferase reporter, TNF-alpha stimulated, luminescence; 100% = TNF-alpha with vehicle only; activation (% of control), % at 5.7 µM; actives 43% (n = 1,200); AID 1306;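 active = activation above the mean of solvent-only control wells plus 3 SD, set per campaign, cut at about 130% in these data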;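 also: TNF-alpha given at a submaximal dose yielding about 80% of full reporter signal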
STAT3 act STAT1c – human STAT3 activation in STAT1 activator counter-screen. shares compounds with STAT1 act. U3A cells STAT3-luciferase reporter, IL-6, luminescence; cells lack STAT1; 100 = IL-6 alone, no compound effect. activation (% of control), % at 5.7 µM. actives 46% (n = 1,200);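 active = activation above the solvent-only control well mean plus 3 SD, set per plate batch, cut at about 110% in these data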;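 also: higher means more STAT3 reporter activation so hits are non-selective activators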
Hits are given with their value; - = inactive; . = not tested or not shown. Sampled rows, rich in hits. Any-hit rate of the full collection: about 3.9%.

SMILES | STAT3 activator | NF-kB expr up | STAT1 inh | STAT1 act | Pf gametocyte | APP 5'UTR act | STAT1 act conf | NFkB act STAT1ct | STAT3 act STAT1c
O=C(/C(C=Nc1ccc(Br)cc1)=C(/O)c1ccco1)C(F)(F)F | - | 5.7 | - | 166 | . | 171 | 201 | - | -
O=C(Nc1nccs1)c1ccc(-c2ccc([N+](=O)[O-])cc2)o1 | - | - | - | 151 | - | - | 183 | - | -
O=C(CN1C(=O)NC2(CCCCCC2)C1=O)c1ccc2c(c1)OCCO2 | - | - | - | 160 | . | - | 178 | 136 | 126
COc1ccc(/C=C(\CC(=O)O)c2nc3ccccc3o2)cc1 | - | - | - | 150.8 | - | - | 160.1 | 135.8 | 116.5
Cc1cc(C(=O)COC(=O)C2COc3ccccc3O2)c(C)n1CC1CCCO1 (stereo not given) | - | - | - | - | . | - | . | . | .
Cc1ccc(N=Nc2c(N)nn(-c3ccccc3)c2N)cc1 | - | 5.96 | - | 154.6 | - | - | 179.8 | 138.0 | -
COc1cc(SC#N)ccc1N=Cc1c(C)[nH]n(-c2ccc(C)c(C)c2)c1=O | - | - | - | - | - | . | . | . | .
COc1ccc(-c2nn(-c3ccccc3)cc2N)cc1 | - | 4 | - | 165 | - | - | 159 | - | 164
COC(=O)c1sc(NC(=O)c2ccoc2C)nc1C | - | - | - | - | - | - | . | . | .
CC(=O)c1ccc(NCC2COc3ccccc3O2)c([N+](=O)[O-])c1 (stereo not given) | - | - | - | 159.3 | - | 145.1 | 229.2 | 139.6 | 220.0
CCOc1ccc2nc(NC(=O)CSc3ccc(Cl)cc3)sc2c1 | - | - | - | - | - | - | . | . | .
CC(=O)c1c(C)nc(-c2ccc(Cl)cc2)nc1N | - | - | - | 152 | - | - | 175 | 140 | 146
O=C(c1ccccc1)c1cnc(Nc2ccccc2Cl)s1 | - | 7.31 | - | 162.1 | . | 173.7 | 213.8 | 134.6 | 113.1
O=S(=O)(NCCN1CCOCC1)c1cc(Cl)c(Cl)cc1Cl | . | . | . | . | - | . | . | . | .
CCCc1nc2ccc(NC(=O)c3cccs3)cc2c(=O)n1Cc1ccccc1Cl | - | - | - | - | - | - | . | . | .
COc1ccc2nc3sc(C(=O)NCc4cccs4)c(N)c3cc2c1 | - | - | - | 182.6 | - | 140.1 | 222.3 | 136.2 | -
CC1CCN(C(=O)c2ccc(COc3ccccc3Cl)o2)CC1 | - | - | - | - | . | - | . | . | .
O=C(O)c1ccc(COc2ccccc2Cl)cc1 | - | - | - | - | . | - | . | . | .
CC(C)CNc1nc(Oc2ccc(=O)[nH]n2)nc(N2CCOCC2)n1 | - | - | - | - | - | - | . | . | .
Cc1cccc(NC(=O)c2cc3ccccc3oc2=O)c1 | . | . | . | . | - | . | . | . | .
Cc1nn(-c2ccccc2)c(Cl)c1/C=N/Nc1nc2ccccc2[nH]1 | - | - | - | 216 | - | - | 291 | - | -
CCOC(=O)CSc1nc2cccnc2n1C | - | - | - | - | . | - | . | . | .
Cc1ccccc1OCCSc1nc2ncnc(N)c2[nH]1 | - | - | - | - | - | - | . | . | .
COc1ccc(C(=O)NCC(O)COc2ccc(C(C)(C)C)cc2)cc1[N+](=O)[O-] (stereo not given) | - | - | - | - | . | - | . | . | .
Cc1cccc2sc(NNC(=O)c3ccc4c(c3)OCCO4)nc12 | - | - | - | - | . | - | . | . | .
SMILES | STAT3 activator | NF-kB expr up | STAT1 inh | STAT1 act | Pf gametocyte | APP 5'UTR act | STAT1 act conf | NFkB act STAT1ct | STAT3 act STAT1c
COCCNC(=O)COc1ccc(C)cc1C(=O)c1cc(C#N)c(=O)n(C2CC2)c1 | - | - | - | - | - | - | . | . | .
CC(=O)/C=C(\C)Nc1ccc(-c2cnc(-c3ccccc3)o2)cc1 | - | 4.8 | - | 180 | - | - | 186 | - | -
Cc1nc(N)sc1C(=O)N/N=C/c1ccccc1[N+](=O)[O-] | - | - | - | 156 | - | - | 155 | - | 118
N#C/C(=C\c1ccco1)c1nc2ccccc2s1 | - | - | - | 173 | - | 138 | 218 | - | 142
COn1c(-c2ccc(Cl)cc2)nc2ccc(Cl)cc21 | - | - | - | - | - | . | . | . | .
O=C(Nc1ccc2oc(-c3ccccc3Cl)nc2c1)c1ncn[nH]1 | - | 5.11 | - | 156.3 | - | - | 204.3 | - | 114.4
CCN(CC)CCCNC(=O)CSc1nc(-c2ccc(F)cc2)cc(C(F)(F)F)n1 | - | - | - | - | - | - | . | . | .
COc1ccc(NC(=O)O/N=C/c2ccncc2)cc1 | - | - | - | - | - | - | . | . | .
COc1ccc(-c2cc3ccccc3oc2=O)cc1 | . | . | . | . | - | . | . | . | .
CCOCC(=O)Nc1nc2ccc(OCC)cc2s1 | - | - | - | 152 | - | - | 167 | - | -
COc1ccc2nc(NC(=S)N(C)C)sc2c1 | - | 11 | - | 171 | . | - | 257 | - | -
Cc1[nH]n(-c2cccc(Cl)c2)c(=O)c1C=NC12CN3CN(CN(C3)C1)C2 | - | - | - | - | - | - | . | . | .
CCCCc1cc(=O)oc2c(C)c(OCc3nn[nH]n3)ccc12 | . | . | . | . | - | . | . | . | .
CCCCOC(=O)Cn1c(-c2ccccc2)nc2ccccc2c1=O | - | - | - | - | - | - | . | . | .
Cc1ccc(C(=O)NC(C)C2CC3CCC2C3)cc1 (stereo not given) | . | . | . | . | - | . | . | . | .
CCOC(=O)c1sc(-c2ccc(OC)cc2)cc1N | - | 7.1 | - | 156.7 | . | 158.7 | 205.5 | 136.8 | -
O=C(Nc1ccccc1C(=O)O)c1ccc2ccccc2n1 | - | - | - | - | - | - | . | . | .
Cc1ccc(-c2nnc(N3CCOCC3)c3ccccc23)cc1S(N)(=O)=O | . | . | . | . | - | . | . | . | .
Cc1ccc(/C=N/Nc2nc3ccccc3[nH]2)s1 | - | 3.8 | - | 157 | - | 135 | 190 | 149 | 121
CC(C)=CC(=O)Nc1ccc(Br)cc1 | - | 5.6 | - | 154 | - | - | 172 | 141 | -
O=P(O)(CN1CCCCCC1)CN1CCCCCC1 | - | - | - | 153 | . | - | - | - | -
CCc1nnc(NC(=O)c2ccc3ccccc3n2)s1 | - | 3.79 | - | 153.1 | - | - | 175.9 | - | 157.0
COc1ccc2c(c1)CC/C2=N\OC(=O)c1cccc(C)c1 | - | 5.9 | - | 165 | . | - | 183 | 137 | -
CCCCn1c(N)c(NCC)c(=O)[nH]c1=O | - | - | - | - | - | - | . | . | .
